The source made the active and inactive calls. No cut-off for these calls is given here.
Legend:
Papain (Carica papaya) [1] = target: T1, Papain (Carica papaya) (UniProt P00784); test: Inhibition of papain at 1.3 mM after 20 mins
T1 sequence (whole entry): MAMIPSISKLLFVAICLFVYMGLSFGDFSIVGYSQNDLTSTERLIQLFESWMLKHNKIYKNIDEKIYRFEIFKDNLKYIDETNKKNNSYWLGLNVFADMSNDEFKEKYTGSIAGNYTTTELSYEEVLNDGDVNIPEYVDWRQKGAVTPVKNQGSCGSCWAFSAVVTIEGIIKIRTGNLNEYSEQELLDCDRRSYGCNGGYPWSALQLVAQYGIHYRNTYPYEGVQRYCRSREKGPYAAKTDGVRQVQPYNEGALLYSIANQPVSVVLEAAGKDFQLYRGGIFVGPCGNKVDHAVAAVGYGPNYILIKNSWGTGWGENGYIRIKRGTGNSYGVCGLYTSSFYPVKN
How it was run: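 Papain was pre-incubated with inhibitor at 1.3 mM for 20 min. Residual activity on BAPA was read at 410 nm and reported as % inhibition.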

[2] = target: Pancreatic elastase (Sus scrofa) (UniProt P08419+P00772); test: Inhibition of pig pancreatic elastase; type: protein assay
How it was run: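 Porcine pancreatic elastase (50 µM stock) was incubated with inhibitor (DMSO stock) in 0.1 M Hepes pH 7.2 for up to 2 h. Timed aliquots were assayed on Suc-Ala-Ala-Ala-4-nitroanilide, following absorbance at 390 nm for 50 s.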

Papain (Carica papaya) [3] = target: T1, Papain (Carica papaya); test: Inhibition of papain at 65 uM after 30 mins
How it was run: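 Papain activated 30 min at 25 °C in 50 mM potassium phosphate pH 7.0 with 2.5 mM EDTA and 2.0 mM DTT. Inhibitor in DMSO added to the enzyme in EDTA-only buffer, with control incubations run in parallel. Aliquots went into BAPA substrate in buffer with EDTA and DTT. p-Nitroaniline release read at 410 nm for 4 min at 25 °C.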

Cathepsin B (Bos taurus) = Cathepsin B (Bos taurus) (UniProt P07688); test: Inhibition of bovine spleen cathepsin B
How it was run: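 Cathepsin B (10 U/mL) was activated 15 min at 25 °C in 20 mM sodium acetate pH 5.0 with 1.0 mM EDTA and 30 mM DTT. It was then pre-incubated with inhibitor (DMSO stock) in acetate/EDTA buffer (Kitz–Wilson method). Aliquots were assayed on Z-S-Lys-ONp with 2.0 mM DTT, following p-nitrophenol at 326 nm for 3 min at 25 °C. k_obs came from ln(v/v0) versus time, using 4–6 inhibitor concentrations.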

SMILES	Activity [2]	further results
O=C1C=C(O)C(=O)c2ccccc21	inactive	inhibition (Papain (Carica papaya) [1]): 82%
CNC1=CC(=O)c2ccccc2C1=O	inactive	
CCOC(=O)[C@H](Cc1ccccc1)NC1=C(Cl)C(=O)c2ccccc2C1=O	inactive	
CCOC(=O)CNC1=C(Cl)C(=O)c2ccccc2C1=O	inactive	
O=C1C=CC(=O)c2ccccc21	inactive	inhibition (Papain (Carica papaya) [3]): 49.5%
CC(C)CCNC(=O)[C@H](CC(C)C)NC1=CC(=O)c2ccccc2C1=O	inactive	
CCOC(=O)CNC1=C(Br)C(=O)c2ccccc2C1=O	inactive	Kinact (Cathepsin B (Bos taurus)): 55.9 µM
CCOC(=O)CNC1=CC(=O)c2ccccc2C1=O	inactive	Kinact (Cathepsin B (Bos taurus)): 14 µM
CCOC(=O)[C@H](Cc1ccccc1)NC1=C(Br)C(=O)c2ccccc2C1=O	inactive	
CCOC(=O)[C@H](Cc1ccccc1)NC1=CC(=O)c2ccccc2C1=O	inactive	
O=C1C=CC(=O)c2c(O)cccc21	inactive	inhibition (Papain (Carica papaya) [3]): 60.4%
O=C1C(Cl)=C(N2CCOCC2)C(=O)c2ccccc21	inactive	
CNC1=C(Br)C(=O)c2ccccc2C1=O	inactive	
CC1=CC(=O)c2c(C)ccc(C)c2C1=O	inactive	
CC1=CC(=O)c2ccccc2C1=O	inactive	
CCOC1=CC(=O)c2ccccc2C1=O	inactive	Kinact (Cathepsin B (Bos taurus)): 797 µM
O=C1C(Cl)=C(Cl)C(=O)c2ccccc21	inactive	
CC(=O)Oc1cccc2c1C(=O)C=CC2=O	inactive	
O=C1C=C(Br)C(=O)c2ccccc21	inactive	

— ChEMBL document CHEMBL1140013, “The 1,4-naphthoquinone scaffold in the design of cysteine protease inhibitors” (Bioorg Med Chem, 2007)
